Measured values taken from ChEMBL document CHEMBL1154177, “Special ergolines are highly selective, potent antagonists of the chemokine receptor CXCR3: discovery, characterization and preliminary SAR of a promising lead” (Bioorg Med Chem Lett, 2009).
Values after ≈ are worked out from the molar mass of the structure shown.

Key:
[1] = target: T1, C-X-C chemokine receptor type 3 (Homo sapiens, UniProt P49682); assay: Antagonist activity at human CXCR3 expressed in L1.2 cells assessed as inhibition of I-TAC-induced Ca2+ mobilization by FLIPR assay; format: functional, cell-based
T1 sequence (P49682 whole entry): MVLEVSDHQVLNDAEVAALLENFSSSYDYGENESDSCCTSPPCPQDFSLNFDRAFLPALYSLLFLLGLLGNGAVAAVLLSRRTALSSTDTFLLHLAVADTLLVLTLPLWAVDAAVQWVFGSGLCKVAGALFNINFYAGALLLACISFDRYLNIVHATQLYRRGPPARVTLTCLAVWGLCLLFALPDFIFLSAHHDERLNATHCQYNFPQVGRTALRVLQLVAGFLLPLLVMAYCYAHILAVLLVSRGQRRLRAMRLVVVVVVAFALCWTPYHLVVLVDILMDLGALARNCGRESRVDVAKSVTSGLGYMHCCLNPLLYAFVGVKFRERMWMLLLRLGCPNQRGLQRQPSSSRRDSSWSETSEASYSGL
How it was run: (§1)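 CXCR3-transfected L1.2 mouse pre-B cells were loaded with Fluo-4 and washed. They were pre-incubated with inhibitor for 2 h at room temperature, then stimulated with I-TAC. The transient rise in intracellular Ca2+ was read on a FLIPR.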

[2] = target: T1, C-X-C chemokine receptor type 3; assay: Displacement of [125I]I-TAC from human CXCR3 expressed in CHO cells by scintillation proximity assay; format: cell-based
How it was run: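 Membranes came from CHO cells transfected with human CXCR3. Serial dilutions of inhibitor were incubated for 2 h at room temperature with 125I-labelled I-TAC (CXCL11), the membranes and WGA-coated PVT beads. Binding was read by scintillation proximity.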

Cytochrome P450 2D6 = Cytochrome P450 2D6 (Homo sapiens, UniProt P10635); assay: Inhibition of CYP2D6; format: ADME
[3] = target: 5-hydroxytryptamine receptor 2B (Homo sapiens, UniProt P41595); assay: Inhibition of 5HT2B receptor
[4] = target: 5-hydroxytryptamine receptor 2A (Homo sapiens, UniProt P28223); assay: Inhibition of 5HT2A receptor
[5] = Fraction unbound in rat; format: ADME, organism-based; conditions: in vivo
[6] = Fraction unbound in human; format: ADME, organism-based; conditions: in vivo
[7] = target: 5-hydroxytryptamine receptor 1A (Homo sapiens, UniProt P08908); assay: Inhibition of 5HT1A receptor
[8] = target: T2, C-X-C chemokine receptor type 3 (Mus musculus, UniProt O88410); assay: Displacement of [125I]I-TAC from mouse CXCR3 expressed in CHO cells by scintillation proximity assay; format: cell-based
[9] = target: Beta-1 adrenergic receptor (Homo sapiens, UniProt P08588); assay: Inhibition of adrenergic beta-1 receptor
[10] = Solubility in pH 1.0 buffer; format: physicochemical
[11] = Solubility in pH 6.8 buffer; format: physicochemical
Cytochrome P450 2C9 = Cytochrome P450 2C9 (Homo sapiens, UniProt P11712); assay: Inhibition of CYP2C9; format: ADME
D(1A) dopamine receptor = D(1A) dopamine receptor (Homo sapiens, UniProt P21728); assay: Inhibition of dopamine D1 receptor
[12] = target: 5-hydroxytryptamine receptor 7 (Homo sapiens, UniProt P34969); assay: Inhibition of 5HT7 receptor
[13] = target: Alpha-2C adrenergic receptor (Homo sapiens, UniProt P18825); assay: Inhibition of adrenergic Alpha-2C receptor
D(3) dopamine receptor = D(3) dopamine receptor (Homo sapiens, UniProt P35462); assay: Inhibition of dopamine D3 receptor
Cytochrome P450 3A4 = Cytochrome P450 3A4 (Homo sapiens, UniProt P08684); assay: Inhibition of CYP3A4; format: ADME
[14] = target: T2, C-X-C chemokine receptor type 3; assay: Antagonist activity at mouse CXCR3 expressed in L1.2 cells assessed as inhibition of I-TAC-induced Ca2+ mobilization by FLIPR assay; format: functional, cell-based; how it was run: as §1
[15] = target: 5-hydroxytryptamine receptor 6 (Homo sapiens, UniProt P50406); assay: Inhibition of 5HT6 receptor
[16] = target: 5-hydroxytryptamine receptor 2C (Homo sapiens, UniProt P28335); assay: Inhibition of 5HT2C receptor
[17] = target: Voltage-gated inwardly rectifying potassium channel KCNH2 (Homo sapiens, UniProt Q12809); assay: Inhibition of human ERG
[18] = Lipophilicity, log P of the compound; format: physicochemical; conditions: octanol/water
[19] = target: Alpha-2A adrenergic receptor (Homo sapiens, UniProt P08913); assay: Inhibition of adrenergic alpha2A receptor
Cytochrome P450 2C19 = Cytochrome P450 2C19 (Homo sapiens, UniProt P33261); assay: Inhibition of CYP2C19; format: ADME
D(2) dopamine receptor = D(2) dopamine receptor (Homo sapiens, UniProt P14416); assay: Inhibition of dopamine D2 receptor
D(4) dopamine receptor = D(4) dopamine receptor (Homo sapiens, UniProt P21917); assay: Inhibition of dopamine D4.4 receptor
Cytochrome P450 1A2 = Cytochrome P450 1A2 (Homo sapiens, UniProt P05177); assay: Inhibition of CYP1A2; format: ADME
[20] = Inhibition of adrenergic alpha1 receptor

5-hydroxytryptamine receptor 7, sequence (P34969 whole entry): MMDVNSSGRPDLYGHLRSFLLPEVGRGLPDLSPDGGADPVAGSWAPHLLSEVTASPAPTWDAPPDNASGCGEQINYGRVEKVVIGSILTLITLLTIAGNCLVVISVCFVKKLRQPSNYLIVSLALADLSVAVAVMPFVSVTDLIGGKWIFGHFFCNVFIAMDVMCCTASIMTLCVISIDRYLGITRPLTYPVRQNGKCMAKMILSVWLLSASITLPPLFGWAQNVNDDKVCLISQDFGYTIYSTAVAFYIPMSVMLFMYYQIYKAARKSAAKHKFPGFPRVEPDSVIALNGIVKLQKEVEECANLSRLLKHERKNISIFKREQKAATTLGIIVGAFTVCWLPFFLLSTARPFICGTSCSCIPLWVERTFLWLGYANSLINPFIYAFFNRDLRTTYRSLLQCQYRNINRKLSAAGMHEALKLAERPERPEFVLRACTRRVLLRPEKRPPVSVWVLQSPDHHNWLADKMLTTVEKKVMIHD
Alpha-2C adrenergic receptor, sequence (P18825 whole entry): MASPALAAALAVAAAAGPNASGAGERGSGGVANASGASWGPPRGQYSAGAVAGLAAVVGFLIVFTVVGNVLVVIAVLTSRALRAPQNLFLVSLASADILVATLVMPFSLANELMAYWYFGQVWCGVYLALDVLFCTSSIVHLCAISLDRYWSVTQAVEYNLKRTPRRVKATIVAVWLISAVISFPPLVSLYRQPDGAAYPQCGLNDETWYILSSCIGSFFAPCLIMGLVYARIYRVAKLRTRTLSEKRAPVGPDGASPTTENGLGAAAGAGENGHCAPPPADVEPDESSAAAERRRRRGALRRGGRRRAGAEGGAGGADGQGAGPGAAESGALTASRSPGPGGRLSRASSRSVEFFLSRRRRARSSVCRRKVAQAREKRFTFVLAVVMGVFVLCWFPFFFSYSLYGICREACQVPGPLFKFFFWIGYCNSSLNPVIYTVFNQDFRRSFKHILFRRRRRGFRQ
Alpha-2A adrenergic receptor, sequence (P08913 whole entry): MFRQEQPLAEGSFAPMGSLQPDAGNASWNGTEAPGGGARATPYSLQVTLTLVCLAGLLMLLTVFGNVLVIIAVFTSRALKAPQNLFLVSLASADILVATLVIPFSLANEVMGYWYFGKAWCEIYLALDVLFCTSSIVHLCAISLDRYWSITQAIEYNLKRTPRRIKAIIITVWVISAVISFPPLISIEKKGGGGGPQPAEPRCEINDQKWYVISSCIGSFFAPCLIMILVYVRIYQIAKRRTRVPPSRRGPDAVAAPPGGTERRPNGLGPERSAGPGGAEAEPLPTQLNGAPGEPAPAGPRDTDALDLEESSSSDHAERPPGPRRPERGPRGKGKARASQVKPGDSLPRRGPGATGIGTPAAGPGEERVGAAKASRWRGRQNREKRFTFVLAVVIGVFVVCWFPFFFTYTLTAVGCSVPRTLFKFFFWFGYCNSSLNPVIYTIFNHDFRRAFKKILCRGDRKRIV
D(2) dopamine receptor, sequence (P14416 whole entry): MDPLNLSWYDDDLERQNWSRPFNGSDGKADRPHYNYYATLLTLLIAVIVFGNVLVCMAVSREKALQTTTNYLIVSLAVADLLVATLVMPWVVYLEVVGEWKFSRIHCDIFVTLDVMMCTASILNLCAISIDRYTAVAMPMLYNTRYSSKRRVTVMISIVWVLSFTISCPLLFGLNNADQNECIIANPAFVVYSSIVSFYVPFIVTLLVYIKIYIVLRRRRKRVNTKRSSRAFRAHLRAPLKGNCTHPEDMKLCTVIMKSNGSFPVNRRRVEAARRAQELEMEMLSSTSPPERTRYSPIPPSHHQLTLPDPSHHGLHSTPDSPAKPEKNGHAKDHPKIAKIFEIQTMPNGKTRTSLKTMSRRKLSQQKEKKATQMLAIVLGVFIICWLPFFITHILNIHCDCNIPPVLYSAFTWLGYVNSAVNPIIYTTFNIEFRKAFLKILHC
D(1A) dopamine receptor, sequence (P21728 whole entry): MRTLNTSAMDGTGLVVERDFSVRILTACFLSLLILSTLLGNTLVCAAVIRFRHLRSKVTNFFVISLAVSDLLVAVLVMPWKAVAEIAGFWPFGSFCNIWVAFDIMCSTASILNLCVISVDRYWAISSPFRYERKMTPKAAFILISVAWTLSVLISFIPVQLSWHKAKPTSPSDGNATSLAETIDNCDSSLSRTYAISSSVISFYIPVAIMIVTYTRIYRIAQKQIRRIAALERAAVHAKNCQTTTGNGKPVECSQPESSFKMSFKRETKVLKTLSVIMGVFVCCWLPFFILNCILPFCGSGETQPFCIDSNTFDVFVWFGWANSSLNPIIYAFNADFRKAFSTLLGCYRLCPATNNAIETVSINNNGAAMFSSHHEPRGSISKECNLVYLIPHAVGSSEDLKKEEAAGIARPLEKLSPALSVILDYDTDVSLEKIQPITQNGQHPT
D(4) dopamine receptor, sequence (P21917 whole entry): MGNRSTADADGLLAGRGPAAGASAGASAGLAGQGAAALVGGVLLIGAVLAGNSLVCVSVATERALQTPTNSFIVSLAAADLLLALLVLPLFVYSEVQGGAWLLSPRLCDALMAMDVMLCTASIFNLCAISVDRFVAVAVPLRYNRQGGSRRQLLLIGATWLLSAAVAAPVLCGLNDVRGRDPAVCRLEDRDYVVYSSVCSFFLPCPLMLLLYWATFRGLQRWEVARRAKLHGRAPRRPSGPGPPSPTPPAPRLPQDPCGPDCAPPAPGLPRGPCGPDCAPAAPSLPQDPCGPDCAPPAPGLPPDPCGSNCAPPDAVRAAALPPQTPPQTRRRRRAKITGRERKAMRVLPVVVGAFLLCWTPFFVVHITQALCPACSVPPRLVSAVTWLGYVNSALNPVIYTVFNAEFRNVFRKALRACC
Beta-1 adrenergic receptor, sequence (P08588 whole entry): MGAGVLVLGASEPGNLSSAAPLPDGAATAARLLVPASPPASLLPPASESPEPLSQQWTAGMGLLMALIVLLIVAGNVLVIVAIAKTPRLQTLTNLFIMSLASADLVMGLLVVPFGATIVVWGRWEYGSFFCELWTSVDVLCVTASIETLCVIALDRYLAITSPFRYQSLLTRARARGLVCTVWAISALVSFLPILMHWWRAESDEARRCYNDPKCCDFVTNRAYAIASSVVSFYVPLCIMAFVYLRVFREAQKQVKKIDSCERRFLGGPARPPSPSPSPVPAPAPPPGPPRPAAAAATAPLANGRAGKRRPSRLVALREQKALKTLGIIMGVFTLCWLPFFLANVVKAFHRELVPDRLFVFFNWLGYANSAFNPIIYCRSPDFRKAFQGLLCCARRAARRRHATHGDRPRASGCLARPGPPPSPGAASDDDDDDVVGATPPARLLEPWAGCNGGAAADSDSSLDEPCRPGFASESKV
T2 sequence (O88410 whole entry): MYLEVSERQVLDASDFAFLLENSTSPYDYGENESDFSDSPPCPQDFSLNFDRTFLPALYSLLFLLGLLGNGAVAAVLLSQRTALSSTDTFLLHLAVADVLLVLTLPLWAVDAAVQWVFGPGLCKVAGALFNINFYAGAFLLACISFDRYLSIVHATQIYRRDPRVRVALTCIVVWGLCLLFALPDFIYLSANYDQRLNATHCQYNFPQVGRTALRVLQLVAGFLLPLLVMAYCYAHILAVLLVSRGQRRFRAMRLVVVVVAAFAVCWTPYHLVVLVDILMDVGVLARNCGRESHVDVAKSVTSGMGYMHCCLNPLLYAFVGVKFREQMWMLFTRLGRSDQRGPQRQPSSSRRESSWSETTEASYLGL
5-hydroxytryptamine receptor 2C, sequence (P28335 whole entry): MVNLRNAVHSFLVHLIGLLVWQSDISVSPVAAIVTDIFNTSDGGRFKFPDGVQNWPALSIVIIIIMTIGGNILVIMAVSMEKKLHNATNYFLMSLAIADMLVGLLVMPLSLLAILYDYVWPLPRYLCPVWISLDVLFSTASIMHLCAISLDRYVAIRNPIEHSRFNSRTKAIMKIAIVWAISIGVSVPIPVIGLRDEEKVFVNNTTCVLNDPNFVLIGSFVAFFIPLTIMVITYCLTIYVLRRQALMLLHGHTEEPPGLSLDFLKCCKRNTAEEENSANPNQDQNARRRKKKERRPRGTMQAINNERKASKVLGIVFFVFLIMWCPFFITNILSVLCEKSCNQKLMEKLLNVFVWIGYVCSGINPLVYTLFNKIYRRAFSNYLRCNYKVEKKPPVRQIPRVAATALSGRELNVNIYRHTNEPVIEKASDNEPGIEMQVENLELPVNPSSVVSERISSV
D(3) dopamine receptor, sequence (P35462 whole entry): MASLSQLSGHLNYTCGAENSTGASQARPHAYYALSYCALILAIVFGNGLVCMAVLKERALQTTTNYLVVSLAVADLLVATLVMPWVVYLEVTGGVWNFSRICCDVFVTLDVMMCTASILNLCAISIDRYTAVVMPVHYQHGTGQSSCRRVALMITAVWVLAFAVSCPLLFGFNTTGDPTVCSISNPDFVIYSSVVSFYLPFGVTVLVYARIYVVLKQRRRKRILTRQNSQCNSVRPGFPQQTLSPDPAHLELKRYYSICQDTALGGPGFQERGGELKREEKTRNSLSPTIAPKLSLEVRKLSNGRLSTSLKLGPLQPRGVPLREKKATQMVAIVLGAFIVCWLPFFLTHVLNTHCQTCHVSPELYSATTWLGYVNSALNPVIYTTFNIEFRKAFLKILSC
5-hydroxytryptamine receptor 2B, sequence (P41595 whole entry): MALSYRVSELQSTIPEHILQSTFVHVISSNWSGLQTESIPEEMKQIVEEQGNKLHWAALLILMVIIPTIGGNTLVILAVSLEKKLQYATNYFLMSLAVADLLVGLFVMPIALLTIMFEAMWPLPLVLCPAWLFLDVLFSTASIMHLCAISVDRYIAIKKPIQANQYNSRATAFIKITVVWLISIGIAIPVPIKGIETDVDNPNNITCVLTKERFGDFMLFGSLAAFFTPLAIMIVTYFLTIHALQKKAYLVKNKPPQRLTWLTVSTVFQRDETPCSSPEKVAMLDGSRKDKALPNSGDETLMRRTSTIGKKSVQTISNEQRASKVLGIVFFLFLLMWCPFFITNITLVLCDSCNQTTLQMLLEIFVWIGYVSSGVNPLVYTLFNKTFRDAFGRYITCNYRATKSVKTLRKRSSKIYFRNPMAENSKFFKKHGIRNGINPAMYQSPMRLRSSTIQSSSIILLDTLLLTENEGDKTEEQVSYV

Structure (SMILES): CCN(CC)C(=O)[C@@H]1C=C2c3cccc4[nH]cc(c34)C[C@H]2N(C(=O)Nc2ccc(C)cc2)C1
- IC50 [1]: 100 nM
- IC50 [2]: 313 nM

Structure (SMILES): CCN(CC)C(=O)[C@@H]1C=C2c3cccc4[nH]cc(c34)C[C@H]2N(C(=O)Nc2cccnc2)C1
- IC50 [1]: 67 nM
- IC50 [2]: 285 nM

Structure (SMILES): CCN(CC)C(=O)[C@@H]1C=C2c3cccc4c3c(cn4Cc3ccccc3)C[C@H]2N(C(=O)Nc2ccccc2)C1
- IC50 [1]: 510 nM
- IC50 [2]: 590 nM

Structure (SMILES): CCN(CC)C(=O)[C@@H]1C=C2c3cccc4[nH]cc(c34)C[C@H]2N(C(=O)Nc2ccncc2)C1
- IC50 [1]: 6800 nM
- IC50 [2]: 2000 nM

Structure (SMILES): CCN(CC)C(=O)[C@@H]1CC2c3cccc4[nH]cc(c34)C[C@H]2N(C(=O)Nc2ccccc2)C1 (some centres not stated)
- IC50 [1]: 1930 nM
- IC50 [2]: 5300 nM

Structure (SMILES): CCN(CC)C(=O)[C@@H]1C=C2c3cccc4[nH]cc(c34)C[C@H]2N(C(=O)Nc2cc(OC)c(OC)c(OC)c2)C1
- IC50 [1]: 564 nM
- IC50 [2]: 3050 nM

Structure (SMILES): CCN(CC)C(=O)[C@H]1C=C2c3cccc4[nH]cc(c34)C[C@H]2N(C(=O)Nc2ccccc2)C1
- IC50 [2]: > 10000 nM

Structure (SMILES): CCN(CC)C(=O)[C@@H]1C=C2c3cccc4c3c(cn4C)C[C@H]2N(C(=O)Nc2ccccc2)C1
- IC50 [1]: 60 nM
- IC50 [2]: 220 nM

Structure (SMILES): CCN(CC)C(=O)[C@@H]1C=C2c3cccc4[nH]cc(c34)C[C@H]2N(C(=O)Oc2ccccc2)C1
- IC50 [1]: 809 nM
- IC50 [2]: 803 nM

Structure (SMILES): CCN(CC)C[C@@H]1C=C2c3cccc4[nH]cc(c34)C[C@H]2N(C(=O)Nc2ccccc2)C1
- IC50 [1]: > 10000 nM
- IC50 [2]: > 10000 nM

Structure (SMILES): CCN(CC)C(=O)[C@@H]1C=C2c3cccc4[nH]cc(c34)C[C@H]2N(C(=O)Nc2ccccc2)C1
- IC50 (Cytochrome P450 2D6): > 10000 nM
- IC50 [3]: 2470 nM
- IC50 [4]: 750 nM
- fraction unbound [5]: 0.02
- fraction unbound [6]: 0.01
- IC50 [7]: 3600 nM
- IC50 [8]: 200 nM
- IC50 [9]: 5760 nM
- solubility [10]: 5 µg/mL (≈ 11.7 µM)
- solubility [11]: 5 µg/mL (≈ 11.7 µM)
- IC50 (Cytochrome P450 2C9): > 10000 nM
- IC50 (D(1A) dopamine receptor): 4900 nM
- IC50 [12]: > 10000 nM
- IC50 [1]: 18 nM
- IC50 [13]: 215 nM
- IC50 (D(3) dopamine receptor): 660 nM
- IC50 [2]: 54 nM
- IC50 (Cytochrome P450 3A4): > 10000 nM
- IC50 [14]: 30 nM
- IC50 [15]: 9580 nM
- IC50 [16]: > 10000 nM
- IC50 [17]: > 30000 nM
- logP [18]: 4.2
- IC50 [19]: 1930 nM
- IC50 (Cytochrome P450 2C19): > 10000 nM
- IC50 (D(2) dopamine receptor): 1590 nM
- IC50 (D(4) dopamine receptor): 2650 nM
- IC50 (Cytochrome P450 1A2): > 10000 nM
- IC50 [20]: 4030 nM

Structure (SMILES): CCN(CC)C(=O)[C@@H]1C=C2c3cccc4[nH]cc(c34)C[C@H]2N(C(=O)Nc2ccccc2C)C1
- IC50 [1]: 28 nM
- IC50 [2]: 146 nM

Structure (SMILES): CCN(CC)C(=O)[C@@H]1C=C2c3cccc4[nH]cc(c34)C[C@H]2N(C(=O)NC2CCCCC2)C1
- IC50 [1]: 78 nM
- IC50 [2]: 179 nM

Structure (SMILES): CCN(CC)C(=O)[C@@H]1C=C2c3cccc4[nH]cc(c34)C[C@H]2N(C(=O)N(C)c2ccccc2)C1
- IC50 [1]: > 10000 nM
- IC50 [2]: > 10000 nM

Structure (SMILES): CCN(CC)C(=O)[C@@H]1C=C2c3cccc4[nH]cc(c34)C[C@H]2NC1
- IC50 [3]: 54 nM
- IC50 [4]: 6 nM
- IC50 [9]: > 10000 nM
- IC50 (D(1A) dopamine receptor): > 10000 nM
- IC50 [12]: 143 nM
- IC50 [13]: > 10000 nM
- IC50 (D(3) dopamine receptor): > 10000 nM
- IC50 [2]: > 10000 nM
- IC50 [15]: 16 nM
- IC50 [16]: 1290 nM
- IC50 [19]: > 10000 nM
- IC50 (D(2) dopamine receptor): > 10000 nM
- IC50 (D(4) dopamine receptor): > 10000 nM
- IC50 [20]: > 10000 nM

Structure (SMILES): CCN(CC)C(=O)[C@@H]1C=C2c3cccc4[nH]cc(c34)C[C@H]2N(C(=O)Nc2ccccn2)C1
- IC50 [1]: 62 nM
- IC50 [2]: 428 nM

Structure (SMILES): CCN(CC)C(=O)[C@@H]1C=C2c3cccc4[nH]cc(c34)C[C@H]2N(C(=O)Nc2cccc(C)c2)C1
- IC50 [1]: 45 nM
- IC50 [2]: 231 nM
